The values that follow come from ChEMBL document CHEMBL4699593, “Identification of 2,4-Disubstituted Imidazopyridines as Hemozoin Formation Inhibitors with Fast-Killing Kinetics and In Vivo Efficacy in the Plasmodium falciparum NSG Mouse Model” (J Med Chem, 2020).

Values after ≈ are worked out from the molar mass of the structure shown.

Data set [1] concerns Plasmodium falciparum. The experiment in a line: Antiplasmodial activity against multidrug-sensitive asexual blood stage Plasmodium falciparum NF54 strain assessed as reduction in parasite growth after 72 hrs by NBT reagent based LDH assay. The data set is classed as functional, organism-based. Particulars: NF54, 72 h.
The test system of data set [2] is Plasmodium falciparum. The experiment in a line: Antiplasmodial activity against multidrug-resistant asexual blood stage Plasmodium falciparum K1 strain assessed as reduction in parasite growth after 72 hrs by NBT reagent based LDH assay. The data set is classed as functional, organism-based. The settings on record: K1, 72 h. In short, it runs like this: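 Asexual blood-stage K1 (multidrug-resistant) parasites were read out by the parasite lactate dehydrogenase (pLDH) assay. […] Most individual values varied less than 2× (maximum 3×).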

Data set [3] is described as follows: Aqueous solubility of compound in phosphate buffer saline at pH 6.5 incubated for 20 hrs under shaking condition by shake-flask method based HPLC-DAD analysis. The data set is classed as physicochemical. The settings on record: phosphate buffered saline. The essentials: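 Equilibrium aqueous solubility was measured at pH 6.5 using a miniaturized shake-flask method.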

In data set [4] the test system is Hemozoin. Description: Inhibition of beta-hematin formation assessed as reduction in hemozoin formation incubated for 5 hrs by NP40 detergent-mediated assay. The essentials:
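Synthetic hemozoin (β-hematin) formation is driven by the detergent Nonidet P-40. Pyridine is then added to detect unreacted hematin. IC50 is derived from this read-out.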

The subject of data set [5] is CHO. The experiment in a line: Cytotoxicity against CHO cells assessed as reduction in cell viability by MTT assay. The settings on record: chinese hamster. It is filed as cell-based, Cricetulus griseus. The essentials:
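Cytotoxicity was measured in Chinese hamster ovary (CHO) cells and reported as CC50. The selectivity index is CC50 divided by NF54 IC50.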

A short description of data set [6]: Selectivity index, ratio of CC50 for cytotoxicity against CHO cells assessed as reduction in cell viability to IC50 for antiplasmodial activity against multidrug-sensitive Plasmodium falciparum NF54 assessed as reduction in parasite growth. It is filed as toxicity, cell-based. Particulars: hamster, read-out: Ratio CC50/IC50.
For data set [7], the target named is Voltage-gated inwardly rectifying potassium channel KCNH2 (Homo sapiens, UniProt Q12809). Description: Inhibition of human ERG by patch clamp method. For orientation: In patch-clamp work, channel activity is measured electrically.
Chain of Voltage-gated inwardly rectifying potassium channel KCNH2 (Q12809 whole entry): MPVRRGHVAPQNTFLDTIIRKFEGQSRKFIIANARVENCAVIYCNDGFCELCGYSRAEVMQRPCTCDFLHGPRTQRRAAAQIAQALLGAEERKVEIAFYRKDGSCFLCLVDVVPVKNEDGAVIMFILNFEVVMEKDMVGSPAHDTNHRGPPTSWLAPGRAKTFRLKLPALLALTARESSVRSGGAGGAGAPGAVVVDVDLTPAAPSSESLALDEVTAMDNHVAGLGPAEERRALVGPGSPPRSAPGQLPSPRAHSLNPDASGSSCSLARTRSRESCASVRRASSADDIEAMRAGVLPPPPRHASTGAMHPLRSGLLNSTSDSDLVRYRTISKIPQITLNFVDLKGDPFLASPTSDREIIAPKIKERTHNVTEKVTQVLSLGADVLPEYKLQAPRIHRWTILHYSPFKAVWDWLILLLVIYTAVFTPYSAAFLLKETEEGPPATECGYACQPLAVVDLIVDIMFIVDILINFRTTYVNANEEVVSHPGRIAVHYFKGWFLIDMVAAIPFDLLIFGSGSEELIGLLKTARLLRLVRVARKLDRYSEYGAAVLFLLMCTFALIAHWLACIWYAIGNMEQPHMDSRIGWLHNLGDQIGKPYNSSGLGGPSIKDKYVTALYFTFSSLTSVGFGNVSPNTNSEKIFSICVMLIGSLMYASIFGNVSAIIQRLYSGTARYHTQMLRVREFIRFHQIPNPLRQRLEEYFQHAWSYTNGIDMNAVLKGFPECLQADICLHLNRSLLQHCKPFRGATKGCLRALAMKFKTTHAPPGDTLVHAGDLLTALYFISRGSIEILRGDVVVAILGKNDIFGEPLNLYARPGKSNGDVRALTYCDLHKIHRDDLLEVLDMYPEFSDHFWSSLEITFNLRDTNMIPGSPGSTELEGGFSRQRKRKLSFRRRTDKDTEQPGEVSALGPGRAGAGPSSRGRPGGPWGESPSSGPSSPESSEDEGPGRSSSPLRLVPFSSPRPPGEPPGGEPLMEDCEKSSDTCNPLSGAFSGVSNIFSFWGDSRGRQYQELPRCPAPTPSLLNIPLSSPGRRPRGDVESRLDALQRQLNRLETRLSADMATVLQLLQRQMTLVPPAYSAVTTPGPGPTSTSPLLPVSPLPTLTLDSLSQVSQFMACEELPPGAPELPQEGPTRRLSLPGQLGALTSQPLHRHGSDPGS
Data set [8] can be described thus: Cmax in Balb/C mouse at 2 mg/kg, iv by LC-MS/MS analysis. The data set is classed as ADME, organism-based. Also noted: route intravenous, dose 2 mg/kg. Particulars: in vivo. In short, it runs like this: (§1)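 Healthy Balb/c mice dosed i.v. or orally. Parameters come from non-compartmental analysis of compound concentration over time. […] Clearance is blood clearance (CL_b).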

Data set [9] can be described thus: Cmax in Balb/C mouse at 20 mg/kg, po by LC-MS/MS analysis. Also noted: route oral, dose 20 mg/kg. The data set is classed as ADME, organism-based. Particulars: in vivo. In short, it runs like this:
as §1

The nature of data set [10]: Tmax in Balb/C mouse at 20 mg/kg, po by LC-MS/MS analysis. It is filed as ADME, organism-based. The settings on record: in vivo. The essentials:
(§2)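 Healthy Balb/c mice were given the compound i.v. or orally. Parameters come from non-compartmental analysis: AUC from 0 h to t_last, blood clearance, volume at steady state, terminal half-life, Tmax. Oral bioavailability F is derived from the i.v. and p.o. data.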

The nature of data set [11]: Terminal half life in Balb/C mouse at 2 mg/kg, iv by LC-MS/MS analysis. It is filed as ADME, organism-based. The settings on record: in vivo, read-out: beta t1/2 (converted). The essentials:
as §2

The nature of data set [12]: Terminal half life in Balb/C mouse at 20 mg/kg, po by LC-MS/MS analysis. The data set is classed as ADME, organism-based. Particulars: in vivo, read-out: beta t1/2 (converted). The essentials:
as §2

Data set [13] can be described thus: Clearance in Balb/C mouse blood at 2 mg/kg, iv by LC-MS/MS analysis. The data set is classed as ADME, organism-based. The settings on record: whole blood. In short, it runs like this:
as §1

A short description of data set [14]: Volume of distribution at steady state in Balb/C mouse at 2 mg/kg, iv by LC-MS/MS analysis. It is filed as ADME, organism-based. The settings on record: in vivo, read-out: Vdss. In short, it runs like this: as §2
Data set [15] is described as follows: AUC (0 to t) in Balb/C mouse at 2 mg/kg, iv by LC-MS/MS analysis. The data set is classed as ADME, organism-based. Also noted: dose 2 mg/kg. Particulars: in vivo. In short, it runs like this: as §1
The nature of data set [16]: AUC (0 to t) in Balb/C mouse at 20 mg/kg, po by LC-MS/MS analysis. It is filed as ADME, organism-based. Also noted: dose 20 mg/kg. Particulars: in vivo. In short, it runs like this: as §1
Data set [17] in a line: Oral bioavailability in Balb/C mouse at 20 mg/kg by LC-MS/MS analysis. The data set is classed as ADME, organism-based. Particulars: in vivo. In short, it runs like this: as §2
Data set [18] in a line: Ratio of unbound average drug concentration in Balb/c mouse at 20 mg/kg, po measured at 24 hrs to IC50 for antiplasmodial activity against multidrug-sensitive Plasmodium falciparum NF54 asexual blood stage assessed as reduction in parasite growth after 72 hrs by LDH assay. The data set is classed as organism-based. Particulars: in vivo.
A short description of data set [19]: Apparent intrinsic clearance in mouse liver microsomes at 0.1 uM in presence of NADPH by LC-MS/MS analysis. The data set is classed as ADME, Microsome. In short, it runs like this: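 Compound was incubated with mouse liver microsomes for 30 min. Apparent intrinsic clearance (CL_int,app) is reported in μL/min/mg.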
For orientation: Microsomes from liver hold many membrane-bound enzymes, among them those of drug oxidation.

Data set [20] can be described thus: Dissociation constant, pKa of compound. The data set is classed as physicochemical.

A word on the IC50: it is the concentration that inhibits the measured activity by half. As a reminder, the solubility (thermodynamic) is solubility found after equilibrating the solid with the medium. On to `CN1CCN(CC2CCN(c3nc(C#N)cc4[nH]c(-c5cc(F)cc(F)c5)nc34)CC2)CC1`, for which the IC50 in [1] amounted to 0.077 µM; in [2], 0.049 µM; in [4], 8.5 µM. Further, in data set [3], the thermodynamic solubility at 20 h was < 5 µM.

The term CC50 denotes the concentration at which the toxic effect on the cells reaches its halfway point. In the case of `CN1CCN(CC2CCN(c3nccc4[nH]c(-c5ccc(F)c(F)c5)nc34)CC2)CC1`, the IC50 in data set [1] is < 0.02 µM; in data set [2], 0.027 µM. The compound further gave a solubility (thermodynamic) at 20 h in [3] of 195 µM (≈ 83.2 µg/mL). The CC50 in data set [5] was 7.4 µM. Besides, the selectivity ratio in data set [6] worked out at 370.

Turning to `CN1CCN(CC2CCN(c3nncc4[nH]c(-c5cc(F)cc(F)c5)nc34)CC2)CC1`, the figures for the IC50 in data set [1], in data set [2] and in [4] were 0.58 µM, 2.9 µM and 25 µM, respectively. The compound further showed a thermodynamic solubility at 20 h in [3] of 190 µM (≈ 81.2 µg/mL).

The term Cmax denotes the maximum level reached in the sampled fluid or tissue. For orientation: Tmax means the time at which the peak concentration occurs. Broadly, the clearance is the volume of plasma or blood freed of the substance per unit of time. Lower therefore signals inefficient removal. What is called bioavailability is dose-corrected exposure relative to a reference, in per cent. A high value points to good availability. On to `CN1CCN(C2CCN(c3nccc4[nH]c(-c5cc(F)cc(F)c5)nc34)CC2)CC1`, for which the IC50 in [1] is 0.05 µM; in data set [2] it was 0.17 µM; in data set [7] it was > 30 µM. This compound showed a thermodynamic solubility at 20 h in data set [3] of 200 µM (≈ 82.5 µg/mL). In addition, in data set [5], the CC50 was 30 µM. For the same compound, the Cmax was 300 nM in [8] and 1500 nM in data set [9]. Moreover, the Tmax in [10] came to 1.5 h. For the same compound, the half-life in data set [11] was 12.6 h; in [12], 9.8 h. In data set [13], this compound had a clearance of 34.8 mL/min/kg. Moreover, in data set [14], the Vd was 30 L/kg. Also, the AUCt in data set [15] was determined as 1.95 µM·h; in data set [16] it was 11.8 µM·h. In data set [17], this compound displayed a bioavailability of 61%. The Ratio in data set [18] turned out to be 2.5.

As to `Cc1cc2[nH]c(-c3cc(F)cc(F)c3)nc2c(N2CCC(CN3CCN(C)CC3)CC2)n1`, the IC50 in [1] was 0.012 µM; in data set [2], 0.021 µM; in [7], > 30 µM; in [4], 15 µM. This compound also yielded a thermodynamic solubility at 20 h in data set [3] of 200 µM (≈ 88.1 µg/mL). In [5], the CC50 stood at 1.9 µM. The selectivity ratio in data set [6] was 160.

In the case of `CN1CCC(N2CCCN(c3nccc4[nH]c(-c5ccc(F)c(F)c5)nc34)CC2)CC1`, the IC50 in data set [1] is 0.035 µM; in data set [2], 0.22 µM. In [3], this compound came in with a solubility (thermodynamic) at 20 h of 200 µM (≈ 85.3 µg/mL). Moreover, the 50% cytotoxic concentration (CC50) in data set [5] was 17 µM. The CLH in data set [19] was > 200 µL/min/mg. The selectivity ratio in data set [6] came out at 490.

In the case of `CN1CCN(C2CCN(c3nccc4[nH]c(-c5cccc(OC(F)(F)F)c5)nc34)CC2)CC1`, the IC50 in data set [1] came out at 0.064 µM; in data set [2], 0.091 µM. Moreover, in data set [3], the solubility (thermodynamic) at 20 h stood at 190 µM (≈ 87.5 µg/mL). In data set [5], the half-maximal cytotoxic concentration (CC50) turned out to be 3 µM. Besides, the selectivity ratio in data set [6] was 47.

The term pKa denotes the negative logarithm of the acid dissociation constant. In the case of `Fc1cc(F)cc(-c2cc3c(N4CCC(N5CCOCC5)CC4)nccc3[nH]2)c1`, the pKa in data set [20] is 8.2.

Turning to `CN1CCN(C2CCN(c3nccc4[nH]c(-c5ccc(F)c(F)c5)nc34)CC2)CC1`, the IC50 in data set [1] amounted to 0.046 µM; in data set [2], 0.22 µM. Further, the solubility (thermodynamic) at 20 h in data set [3] is 130 µM (≈ 53.6 µg/mL). For the same compound, the CC50 in data set [5] stood at 5 µM. For the same compound, in data set [6], the selectivity ratio came out at 110.
